Laboratory results from ChEMBL document CHEMBL4325889, “Natural products hybrids: 3,5,4'-Trimethoxystilbene-5,6,7-trimethoxyflavone chimeric analogs as potential cytotoxic agents against diverse human cancer cells” (Eur J Med Chem, 2019).

How the values were obtained:
Assay type in all cases: functional
CCRF-CEM = assay: Growth inhibition of human CCRF-CEM cells at 10 uM after 48 hrs by SRB assay relative to control; conditions: read-out: GI
Outline: (§1)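 Screened at the National Cancer Institute by the standard NCI protocol using the sulforhodamine B assay, which measures cellular protein. Single dose of 10 µM. Result is percent growth inhibition; values above 100% mean cell number fell below the initial population. Values are the average of duplicates.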

HL-60(TB) = assay: Growth inhibition of human HL-60(TB) cells at 10 uM after 48 hrs by SRB assay relative to control; conditions: HL-60, 48 h, read-out: GI
Outline: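 Run at NCI under its standard single-dose protocol against a leukemia cell panel. Cells were exposed to 10 µM; growth was read by sulforhodamine B staining of cellular protein and expressed as % growth inhibition versus untreated control. Values above 100% mean the cell population fell below the starting count (cytocidal). Each value is the average of duplicates.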

K562 = assay: Growth inhibition of human K562 cells at 10 uM after 48 hrs by SRB assay relative to control; conditions: K562, 48 h, read-out: GI; outline: as §1
MOLT-4 = assay: Growth inhibition of human MOLT4 cells at 10 uM after 48 hrs by SRB assay relative to control; conditions: MOLT-4, 48 h, read-out: GI; outline: as §1
RPMI-8226 = assay: Growth inhibition of human RPMI8226 cells at 10 uM after 48 hrs by SRB assay relative to control; conditions: RPMI-8226, 48 h, read-out: GI; outline: as §1
HOP-62 = assay: Growth inhibition of human HOP62 cells at 10 uM after 48 hrs by SRB assay relative to control; conditions: HOP-62, 48 h, read-out: GI; outline: as §1
NCI-H226 = assay: Growth inhibition of human NCI-H226 cells at 10 uM after 48 hrs by SRB assay relative to control; conditions: NCI-H226, 48 h, read-out: GI; outline: as §1
NCI-H23 = assay: Growth inhibition of human NCI-H23 cells at 10 uM after 48 hrs by SRB assay relative to control; conditions: NCI-H23, 48 h, read-out: GI; outline: as §1
NCI-H522 = assay: Growth inhibition of human NCI-H522 cells at 10 uM after 48 hrs by SRB assay relative to control; conditions: NCI-H522, 48 h, read-out: GI; outline: as §1
HCT-15 = assay: Growth inhibition of human HCT15 cells at 10 uM after 48 hrs by SRB assay relative to control; conditions: HCT-15, 48 h, read-out: GI; outline: as §1
HT-29 = assay: Growth inhibition of human HT-29 cells at 10 uM after 48 hrs by SRB assay relative to control; conditions: HT-29, 48 h, read-out: GI; outline: as §1
SW-620 = assay: Growth inhibition of human SW620 cells at 10 uM after 48 hrs by SRB assay relative to control; conditions: SW-620, 48 h, read-out: GI
Outline: (§2)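 NCI screen against its human cancer cell line panel by the standard NCI protocol, SRB protein stain. Single dose of 10 μM. Percent growth inhibition versus control; values above 100% mean the cell population fell below the starting number. Each value is the mean of duplicates.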

SF-295 = assay: Growth inhibition of human SF295 cells at 10 uM after 48 hrs by SRB assay relative to control; conditions: SF-295, 48 h, read-out: GI; outline: as §1
SF-539 = assay: Growth inhibition of human SF539 cells at 10 uM after 48 hrs by SRB assay relative to control; conditions: SF-539, 48 h, read-out: GI; outline: as §1
SNB-19 = assay: Growth inhibition of human SNB19 cells at 10 uM after 48 hrs by SRB assay relative to control; conditions: SNB-19, 48 h, read-out: GI; outline: as §2
SNB-75 = assay: Growth inhibition of human SNB75 cells at 10 uM after 48 hrs by SRB assay relative to control; conditions: SNB-75, 48 h, read-out: GI; outline: as §2
Malme-3M = assay: Growth inhibition of human MALME-3M cells at 10 uM after 48 hrs by SRB assay relative to control; conditions: read-out: GI; outline: as §1
MDA-MB-435 = assay: Growth inhibition of human MDA-MB-435 cells at 10 uM after 48 hrs by SRB assay relative to control; conditions: MDA-MB-435, 48 h, read-out: GI; outline: as §1
SK-MEL-28 = assay: Growth inhibition of human SK-MEL-28 cells at 10 uM after 48 hrs by SRB assay relative to control; conditions: SK-MEL-28, 48 h, read-out: GI; outline: as §1
SK-MEL-5 = assay: Growth inhibition of human SK-MEL-5 cells at 10 uM after 48 hrs by SRB assay relative to control; conditions: SK-MEL-5, 48 h, read-out: GI; outline: as §1
IGROV-1 = assay: Growth inhibition of human IGROV1 cells at 10 uM after 48 hrs by SRB assay relative to control; conditions: IGROV-1, 48 h, read-out: GI; outline: as §1
OVCAR-5 = assay: Growth inhibition of human OVCAR5 cells at 10 uM after 48 hrs by SRB assay relative to control; conditions: OVCAR-5, 48 h, read-out: GI; outline: as §1
OVCAR-8 = assay: Growth inhibition of human OVCAR8 cells at 10 uM after 48 hrs by SRB assay relative to control; conditions: OVCAR-8, 48 h, read-out: GI; outline: as §1
786-0 = assay: Growth inhibition of human 786-0 cells at 10 uM after 48 hrs by SRB assay relative to control; conditions: 786-0, 48 h, read-out: GI; outline: as §1
ACHN = assay: Growth inhibition of human ACHN cells at 10 uM after 48 hrs by SRB assay relative to control; conditions: read-out: GI; outline: as §1
RXF 393 = assay: Growth inhibition of human RXF393 cells at 10 uM after 48 hrs by SRB assay relative to control; conditions: RXF 393, 48 h, read-out: GI; outline: as §1
SN12C = assay: Growth inhibition of human SN12C cells at 10 uM after 48 hrs by SRB assay relative to control; conditions: read-out: GI; outline: as §1
TK-10 = assay: Growth inhibition of human TK10 cells at 10 uM after 48 hrs by SRB assay relative to control; conditions: TK-10, 48 h, read-out: GI; outline: as §2
PC-3 = assay: Growth inhibition of human PC3 cells at 10 uM after 48 hrs by SRB assay relative to control; conditions: PC-3, 48 h, read-out: GI; outline: as §1
DU-145 = assay: Growth inhibition of human DU145 cells at 10 uM after 48 hrs by SRB assay relative to control; conditions: DU-145, 48 h, read-out: GI; outline: as §1
BT-549 = assay: Growth inhibition of human BT549 cells at 10 uM after 48 hrs by SRB assay relative to control; conditions: BT-549, 48 h, read-out: GI; outline: as §1
MDA-MB-468 = assay: Growth inhibition of human MDA-MB-468 cells at 10 uM after 48 hrs by SRB assay relative to control; conditions: MDA-MB-468, 48 h, read-out: GI; outline: as §1
NCI-H460 = assay: Growth inhibition of human NCI-H460 cells at 10 uM after 48 hrs by SRB assay relative to control; conditions: NCI-H460, 48 h, read-out: GI; outline: as §1

SMILES | inhibition of growth at 10 µM (CCRF-CEM) [%] | inhibition of growth at 10 µM (HL-60(TB)) [%] | inhibition of growth at 10 µM (MOLT-4) [%] | inhibition of growth at 10 µM (RPMI-8226) [%] | inhibition of growth at 10 µM (NCI-H226) [%] | inhibition of growth at 10 µM (NCI-H23) [%] | inhibition of growth at 10 µM (HCT-15) [%] | inhibition of growth at 10 µM (HT-29) [%] | inhibition of growth at 10 µM (SW-620) [%] | inhibition of growth at 10 µM (SF-295) [%] | inhibition of growth at 10 µM (SF-539) [%] | inhibition of growth at 10 µM (SNB-19) [%] | inhibition of growth at 10 µM (SNB-75) [%] | inhibition of growth at 10 µM (Malme-3M) [%] | inhibition of growth at 10 µM (MDA-MB-435) [%] | inhibition of growth at 10 µM (SK-MEL-28) [%] | inhibition of growth at 10 µM (SK-MEL-5) [%] | inhibition of growth at 10 µM (IGROV-1) [%] | inhibition of growth at 10 µM (OVCAR-5) [%] | inhibition of growth at 10 µM (OVCAR-8) [%] | other results
COc1ccccc1C(=O)Nc1cccc(-c2cc(=O)c3c(OC)c(OC)c(OC)cc3o2)c1 | 84 | 42.3 | 71.2 | 93.2 | 41.6 | 37.6 | 58.5 | 75.4 | 36.6 | 40.8 | 36.2 | 63.8 | 16.8 | 34.5 | 56.5 | 44 | 75 | 57.1 | 18.8 | 61.3 | inhibition of growth at 10 µM (K562): 63.6%; inhibition of growth at 10 µM (HOP-62): 42.2%; inhibition of growth at 10 µM (NCI-H522): 55.7%; inhibition of growth at 10 µM (786-0): 54.7%; inhibition of growth at 10 µM (ACHN): 57%; inhibition of growth at 10 µM (RXF 393): 41%; inhibition of growth at 10 µM (SN12C): 59%; inhibition of growth at 10 µM (TK-10): 46.6%; inhibition of growth at 10 µM (PC-3): 70%; inhibition of growth at 10 µM (DU-145): 55.1%; inhibition of growth at 10 µM (BT-549): 54.1%; inhibition of growth at 10 µM (MDA-MB-468): 60.8%
COc1cccc(C(=O)Nc2cccc(-c3cc(=O)c4c(OC)c(OC)c(OC)cc4o3)c2)c1 | 56.1 | 14.8 | 53.3 | 83.2 | 28 | 33.9 | 46.6 | 53.6 | 22.8 | 42.7 | 33.7 | 29.6 | 32.6 | 12.8 | 23.4 | 27 | 39.4 | 42.6 | 10.4 | 47.7 | inhibition of growth at 10 µM (K562): 62%; inhibition of growth at 10 µM (HOP-62): 30.2%; inhibition of growth at 10 µM (NCI-H522): 58.4%; inhibition of growth at 10 µM (786-0): 47.2%; inhibition of growth at 10 µM (ACHN): 42.1%; inhibition of growth at 10 µM (RXF 393): 28.9%; inhibition of growth at 10 µM (SN12C): 38.7%; inhibition of growth at 10 µM (TK-10): 17.2%; inhibition of growth at 10 µM (PC-3): 48.8%; inhibition of growth at 10 µM (DU-145): 32.6%; inhibition of growth at 10 µM (BT-549): 42.5%; inhibition of growth at 10 µM (MDA-MB-468): 5.72%
Cc1ccc(NC(=O)c2ccc(CN3CCN(C)CC3)cc2)cc1Nc1nccc(-c2cccnc2)n1 [IMATINIB] | 6.6 | -6.8 | 18 | 12.6 | 10.6 | 17.1 | 11.5 | 47.1 | -10 | 15.1 | 24.5 | -12.2 | 0.6 | -13.7 | 7.4 | -9.4 | 22.3 | -18.6 | -22.8 | 8.4 | inhibition of growth at 10 µM (NCI-H460): 3.2%; inhibition of growth at 10 µM (786-0): 5%; inhibition of growth at 10 µM (ACHN): -1%; inhibition of growth at 10 µM (RXF 393): 5.7%; inhibition of growth at 10 µM (SN12C): 6%; inhibition of growth at 10 µM (TK-10): -10%; inhibition of growth at 10 µM (PC-3): 10.6%; inhibition of growth at 10 µM (DU-145): 14.4%; inhibition of growth at 10 µM (BT-549): -5%; inhibition of growth at 10 µM (MDA-MB-468): 29.1%
